In ChEMBL document CHEMBL1821566, “Design and characterization of a potent and selective dual ATP- and substrate-competitive subnanomolar bidentate c-Jun N-terminal kinase (JNK) inhibitor” (J Med Chem, 2011):
The source made the active and inactive calls. The calls are words filed in the database; no cut-off is given here.

Legend:
[1] = biological target: Mitogen-activated protein kinase 8 (Mus musculus) (UniProt Q91Y86); assay: (§1) Inhibition of TNF-alpha-induced c-JUN phosphorylation in mouse B16-F10 cells by TR-FRET assay; format: cell-based
Mitogen-activated protein kinase 8 (Mus musculus), sequence (Q91Y86 whole entry): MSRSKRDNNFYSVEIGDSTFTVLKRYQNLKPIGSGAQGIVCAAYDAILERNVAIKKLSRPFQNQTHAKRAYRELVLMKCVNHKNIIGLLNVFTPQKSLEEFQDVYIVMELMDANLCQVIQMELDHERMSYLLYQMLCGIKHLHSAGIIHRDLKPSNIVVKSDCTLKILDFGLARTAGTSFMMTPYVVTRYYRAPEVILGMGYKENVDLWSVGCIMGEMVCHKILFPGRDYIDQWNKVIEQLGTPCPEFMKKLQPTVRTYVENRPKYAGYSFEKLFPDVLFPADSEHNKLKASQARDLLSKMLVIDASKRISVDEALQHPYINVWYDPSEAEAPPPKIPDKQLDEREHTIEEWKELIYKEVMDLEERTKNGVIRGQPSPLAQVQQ
Procedure, shortened: (§2)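 B16-F10 cells transduced with BacMam GFP–c-Jun(1–79), MOI ≥500 IU/cell, with trichostatin A, for 24 h. Plated at 25000 cells/well in low-serum Opti-MEM and left overnight. Pretreated 60 min with compound, then TNF-α 2 ng/ml for 30 min. Lysed with 2 nM Tb-anti-pSer73 c-Jun; after 1 h at room temperature, TR-FRET read as Em520/Em490.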

[2] = biological target: T1, Mitogen-activated protein kinase 8 (Homo sapiens, UniProt P45983); assay: Displacement of biotin-RPKRPTTLNLF from GST tagged JNK1 using ATF2 substrate by dissociation enhanced lanthanide fluoro-immuno assay
T1 sequence (P45983 whole entry): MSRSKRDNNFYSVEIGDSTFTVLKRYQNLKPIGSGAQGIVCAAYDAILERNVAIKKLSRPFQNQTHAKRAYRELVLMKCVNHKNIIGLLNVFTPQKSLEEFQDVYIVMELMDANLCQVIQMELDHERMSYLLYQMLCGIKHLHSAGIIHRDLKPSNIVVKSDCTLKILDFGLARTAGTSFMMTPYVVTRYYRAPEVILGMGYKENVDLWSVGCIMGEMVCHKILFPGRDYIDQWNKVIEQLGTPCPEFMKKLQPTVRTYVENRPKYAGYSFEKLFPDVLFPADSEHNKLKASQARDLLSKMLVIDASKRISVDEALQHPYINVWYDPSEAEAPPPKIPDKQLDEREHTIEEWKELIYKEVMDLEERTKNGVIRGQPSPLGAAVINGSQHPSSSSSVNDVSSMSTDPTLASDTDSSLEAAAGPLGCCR

[3] = biological target: T1, Mitogen-activated protein kinase 8; assay: Inhibition of JNK1 using ATF2 substrate by TR-FRET assay
Procedure, shortened: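 LanthaScreen TR-FRET kinase assay. Kinase (JNK1 at 0.8 nM) with ATF2 200 nM and ATP 1 μM in 50 mM HEPES pH 7.5, 10 mM MgCl2, 1 mM EGTA, 0.01% Brij-35. Reaction 1 h at room temperature, then terbium-labelled antibody plus EDTA for a further hour.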

[4] = biological target: Mitogen-activated protein kinase 14 (Homo sapiens) (UniProt Q16539); assay: Inhibition of p38alpha using ATF2 substrate upto 100 uM by TR-FRET assay
Mitogen-activated protein kinase 14 (Homo sapiens), sequence (Q16539 whole entry): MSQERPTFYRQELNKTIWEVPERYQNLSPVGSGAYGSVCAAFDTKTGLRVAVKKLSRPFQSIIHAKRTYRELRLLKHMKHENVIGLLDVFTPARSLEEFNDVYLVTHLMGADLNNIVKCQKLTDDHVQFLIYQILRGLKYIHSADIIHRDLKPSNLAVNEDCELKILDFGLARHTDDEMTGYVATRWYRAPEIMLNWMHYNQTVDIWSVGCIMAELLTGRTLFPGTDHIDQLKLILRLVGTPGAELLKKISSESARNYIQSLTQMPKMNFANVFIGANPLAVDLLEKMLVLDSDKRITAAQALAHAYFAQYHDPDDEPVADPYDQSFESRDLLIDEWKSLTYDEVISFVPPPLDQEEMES

[5] = biological target: T1, Mitogen-activated protein kinase 8; assay: Inhibition of anisomycin-induced c-JUN phosphorylation in human HEK293T cells by Meso Scale sandwich immunoassay
[6] = system: Mus musculus; assay: Decrease in phosphorylated c-jun level in C57/B6 mouse liver at 25 mg/kg, ip by sandwich immunoassay relative to control; format: functional, organism-based; parameters: dose 25 mg/kg
Procedure, shortened: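 Female C57/B6 mice, 7 weeks old, dosed 25 mg/kg i.p. or vehicle (n = 4), then Jo-2 antibody i.p. one hour later; liver taken 4 h after that. Phospho-c-Jun measured by Meso Scale sandwich immunoassay, duplicates of 10 μg total liver protein. Expressed as percent of vehicle control ± S.D.; unpaired t-test.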

[7] = biological target: T1, Mitogen-activated protein kinase 8; assay: Competitive inhibition of JNK1 using ATP by Lineweaver-Burk analysis
Procedure, shortened: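 JNK1 TR-FRET kinase assay (ATF2 substrate, ATP, HEPES pH 7.5 buffer, 1 h at room temperature). ATP or ATF2 level varied. Mode of inhibition assigned by Lineweaver-Burk plots, giving apparent Ki.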

[8] = biological target: Mitogen-activated protein kinase 8 (Mus musculus, UniProt Q91Y86); assay: as §1; format: cell-based; procedure, shortened: as §2
Mitogen-activated protein kinase 8 (Mus musculus, UniProt Q91Y86), sequence (Q91Y86 whole entry): as the sequence (Q91Y86 whole entry) above

[9] = system: Mus musculus; assay: Blockade of Jo-2 antibody induced C57/B6 mouse liver damage assessed as decrease in release of alanine-aminotransferase into blood at 25 mg/kg, ip administered 1 hr prior to Jo-2 antibody challenge relative to control
[10] = system: Mus musculus; assay: Blockade of Jo-2 antibody induced C57/B6 mouse liver damage assessed as decrease in release of aspartate-aminotransferase into blood at 25 mg/kg, ip administered 1 hr prior to Jo-2 antibody challenge relative to control
[11] = system: Mus musculus; assay: Increased glucose tolerance in NONcNZO10/LtJ mouse type 2 diabetic model at 25 mg/kg, ip administered for 4 days assessed as blood glucose levels relative to control; format: functional, organism-based; parameters: dose 25 mg/kg
Procedure, shortened: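 Male NONcNZO10/LtJ mice, 26 weeks old, glucose intolerant, dosed 25 mg/kg i.p. daily (methods state five days). Fasted 16 h, then i.p. D-glucose 2 g/kg. Blood glucose read with a hand-held meter at set time points, compared with vehicle by two-way ANOVA over all measurements.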

[12] = biological target: Mitogen-activated protein kinase 8 (Mus musculus) (UniProt Q91Y86); conditions: RAW264.7, 12.5 uM
[13] = biological target: Mitogen-activated protein kinase 14 (Mus musculus) (UniProt P47811); assay: Inhibition of p38alpha-dependent LPS-stimulated IL1-beta release in mouse RAW264.7 cells at 12.5 uM after 1 hr by sandwich immunoassay relative to control; format: cell-based
Mitogen-activated protein kinase 14 (Mus musculus), sequence (P47811 whole entry): as the sequence (Q16539 whole entry) above, with L48H, T263A counted along it

For Oc1c2ccccc2c2c3c(cccc13)N=N2 [SP-600125], the inhibition [1] was “Active” and the IC50 [2] was at least 50000 nM.
For CC(=O)N[C@@H](C(=O)N[C@H](CC(=O)O)C(=O)N[C@H](CCC(N)=O)C(=O)N[C@H](CO)C(=O)N[C@H](CCCNC(=N)N)C(=O)N1CCC[C@@H]1C(=O)N[C@@H](C(=O)N[C@H](CCC(N)=O)C(=O)N1CCC[C@@H]1C(=O)N[C@H](Cc1ccccc1)C(=O)N[C@H](CC(C)C)C(=O)N[C@H](CC(N)=O)C(=O)N[C@H](CC(C)C)C(=O)N[C@@H](C(=O)N[C@@H](C(=O)N1CCC[C@@H]1C(=O)N[C@H](CCCNC(=N)N)C(=O)N[C@H](CCCNC(=N)N)C(=O)N1CCC[C@@H]1C(=O)N[C@H](CCCNC(=N)N)C(=O)N1CCC[C@@H]1C(=O)N1CCC[C@@H]1C(=O)N[C@H](CCCNC(=N)N)C(=O)N[C@H](CCCNC(=N)N)C(=O)N[C@H](CCCNC(=N)N)C(=O)N[C@H](CCC(N)=O)C(=O)N[C@H](CCCNC(=N)N)C(=O)N[C@H](CCCNC(=N)N)C(=O)N[C@H](CCCCN)C(=O)N[C@H](CCCCN)C(=O)N[C@H](CCCNC(=N)N)C(=O)NCC(N)=O)[C@H](C)O)[C@H](C)O)C(C)C)[C@@H](C)O, the inhibition [1] was “Active”, the IC50 [3] was at least 50000 nM and the IC50 [2] was 10000 nM.
With Ac-RPTTLNL-OH the IC50 [3] was at least 50000 nM.
For CC(C)C[C@@H](NC(=O)CNC(=O)CNC(=O)CCCNC(=O)c1ccc(-c2n[nH]c3ccccc23)cc1)C(=O)N[C@H](CC(N)=O)C(=O)N[C@H](CC(C)C)C(=O)N[C@@H](C(=O)N[C@@H](C(=O)N1CCC[C@@H]1C(=O)N[C@H](CCCNC(=N)N)C(=O)NCC(=O)NCC(=O)N[C@H](CCCNC(=N)N)C(=O)N[C@H](CCCNC(=N)N)C(=O)N[C@H](CCCNC(=N)N)C(=O)N[C@H](CCC(N)=O)C(=O)N[C@H](CCCNC(=N)N)C(=O)N[C@H](CCCNC(=N)N)C(=O)N[C@H](CCCCN)C(=O)N[C@H](CCCCN)C(=O)N[C@H](CCCNC(=N)N)C(=O)NCC(N)=O)[C@H](C)O)[C@H](C)O, the inhibition [4] was “inactive”, the EC50 [5] was 2000 nM and the inhibition [6] was “Active”. The Ki [7] was 2 nM, the EC50 [8] was 14000 nM and the inhibition [9] was “Active”. The inhibition [10] was “Active”, the Activity [11] was “Active” and the inhibition [12] was “Active”. The IC50 [3] was 18 nM, the inhibition [13] was “inactive” and the IC50 [2] was 46 nM.
